Our source for the Activity and solubility values is ChEMBL document CHEMBL1152239, “Development of mitochondria-targeted derivatives of resveratrol” (Bioorg Med Chem Lett, 2008).

The source made the active and inactive calls. The rule behind the calls is not given here.

For series [1], the system named is MEF. Description: Cytotoxicity against slow-growing MEF at 5 uM by tetrazolium salt reduction assay. It counts as cell-based. As to conditions: mouse. A digest of the protocol:
(§1)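 MTT (tetrazolium salt reduction) read-out after cells grew for 3 days with the compound present, tested at 1 and 5 µM. Cell lines were C-26 mouse colon tumor cells and fast- and slow-growing non-tumoral mouse embryonic fibroblasts. Each measurement was run in quadruplicate and reported as average ± s.d.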

Series [2] in a line: Drug uptake in rat liver mitochondria at 0.5 uM measured by TPP+ sensitive electrode. It counts as ADME. As to conditions: in vitro.
Series [3] deals with MEF. Description: Cytotoxicity against fast-growing MEF at 5 uM by tetrazolium salt reduction assay. It counts as functional, cell-based. As to conditions: Mus musculus. Put shortly: as §1
The next series concerns C26. Description: Cytotoxicity against mouse C26 cells at 5 uM by tetrazolium salt reduction assay. Format: functional, cell-based. A digest of the protocol:
as §1

Series [4] in a line: Solubility in water. Format: physicochemical.
A further series relates to HCT-116. Description: Drug uptake in human HCT116 cells at 10 uM after 25 mins by fluorescence microscopic method. Format: ADME, cell-based. As to conditions: hct-116, 25 min. A digest of the protocol: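 Cultured HCT116 cells were imaged by fluorescence microscopy with excitation at 340 nm, just before compound addition and 25 min after it. Protonophore FCCP was then added and cells were imaged again 10 min later to check that the signal depends on membrane potential.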

What is called solubility is how much of the substance goes into solution per volume. A high value points to much dissolved substance. For the molecule `CC(=O)Oc1cc(/C=C/c2ccc(OCCCC[P+](c3ccccc3)(c3ccccc3)c3ccccc3)cc2)cc(OC(C)=O)c1.[I-]`, the Activity result was “Not Active” with MEF [1], “Active” in series [2] and “Active” in the series on HCT-116. The result in the series with MEF [3] and with C26 was Active. Also, the solubility in series [4] was found to be 97 µM.

For `Oc1cc(O)cc(/C=C/c2ccc(OCCCC[P+](c3ccccc3)(c3ccccc3)c3ccccc3)cc2)c1.[I-]`, the Activity entry in the series on MEF [1] is reported as “Not Active”; with HCT-116 it was “Active”. The outcome with MEF [3] and with C26 was Active. The same molecule displayed a solubility in series [4] of 31.2 µM.
